ChEMBL document CHEMBL2407023, “trans-Resveratrol in Gnetum gnemon protects against oxidative-stress-induced endothelial senescence” (J Nat Prod, 2013)
Calls of active or inactive are those of the source.

Key:
[1] = molecular target: T1, NAD-dependent protein deacetylase sirtuin-1 (Homo sapiens) (UniProt Q96EB6); test: Activation of SIRT1 (unknown origin) by fluorescence assay
T1 sequence (whole entry): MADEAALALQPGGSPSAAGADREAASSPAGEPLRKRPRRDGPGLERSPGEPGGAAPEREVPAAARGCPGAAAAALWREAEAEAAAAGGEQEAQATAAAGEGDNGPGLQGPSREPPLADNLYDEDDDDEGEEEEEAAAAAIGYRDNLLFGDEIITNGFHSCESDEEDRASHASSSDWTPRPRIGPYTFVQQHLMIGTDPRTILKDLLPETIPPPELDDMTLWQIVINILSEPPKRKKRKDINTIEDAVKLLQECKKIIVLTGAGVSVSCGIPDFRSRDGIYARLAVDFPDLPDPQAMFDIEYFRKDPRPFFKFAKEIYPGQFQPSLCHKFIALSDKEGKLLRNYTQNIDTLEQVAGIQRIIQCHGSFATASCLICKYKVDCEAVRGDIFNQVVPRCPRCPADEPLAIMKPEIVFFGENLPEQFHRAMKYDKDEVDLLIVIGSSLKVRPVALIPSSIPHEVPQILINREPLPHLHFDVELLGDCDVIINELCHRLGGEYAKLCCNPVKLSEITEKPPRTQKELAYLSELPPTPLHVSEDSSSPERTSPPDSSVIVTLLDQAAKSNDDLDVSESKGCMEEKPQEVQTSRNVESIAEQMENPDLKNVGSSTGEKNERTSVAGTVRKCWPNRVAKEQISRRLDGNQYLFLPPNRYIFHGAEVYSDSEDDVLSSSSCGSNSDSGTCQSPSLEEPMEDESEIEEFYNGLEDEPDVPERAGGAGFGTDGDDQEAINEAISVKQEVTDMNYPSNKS
How it was run: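 HUVEC exposed to compounds at 100 μmol/L were assayed for SIRT1 activity with a fluorescent SIRT1 activity kit, following the manufacturer's protocol. NAD+ was the positive control. Comparison was against vehicle control, n = 3.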

HUVEC [2] = test: Inhibition of H2O2-induced HUVEC senescence pretreated for 1 day followed by compound washout and H2O2-treatment measured after 10 days by SA-beta galactosidase staining-based assay; format: functional, cell-based; settings: Homo sapiens
How it was run: (§1)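 HUVEC at PDL 10−11 were grown to 80% confluence and pretreated 1 day with compound at 100 μmol/L (vehicle 0.05% DMSO). After washing, they received 100 μmol/L H2O2 for 1 h and were reseeded at 1 × 10^6 per dish. Culture continued 10 days with compound. Fixed cells were scored for SA-βgal-positive proportion, with hematoxylin counterstain for morphology; n = 3.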

HUVEC [3] = test: Effect on SIRT1 expression in H2O2-induced HUVEC pretreated for 1 day followed by compound washout and H2O2-treatment measured after 10 days by immunoblotting analysis; format: functional, cell-based; settings: Homo sapiens
How it was run: (§2)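 HUVEC at PDL 10−11 were pretreated 1 day with compound at 100 μmol/L in EGM-2 (vehicle 0.05% DMSO). Cells were washed and exposed to 100 μmol/L H2O2 for 1 h. They were then reseeded and cultured 10 days with compound. Lysates were made in Tris/NP40/SDS buffer with protease and phosphatase inhibitors and immunoblotted. β-actin was the loading reference, with ECL detection.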

HUVEC [4] = test: Inhibition of H2O2-induced HUVEC senescence assessed as change in cellular morphology pretreated for 1 day followed by compound washout and H2O2-treatment measured after 10 days by hematoxylin staining-based assay; format: functional, cell-based; settings: Homo sapiens; how it was run: as §1
[5] = molecular target: T1, NAD-dependent protein deacetylase sirtuin-1 (Homo sapiens); test: Induction of SIRT1-mediated TFAM expression in H2O2-induced HUVEC pretreated for 1 day followed by compound washout and H2O2-treatment measured after 10 days by RT-PCR analysis; format: cell-based
How it was run: (§3)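 HUVEC were treated with compound at 100 μmol/L and H2O2 as in the senescence protocol. Total RNA was DNase-treated, then reverse transcribed with random hexamers and oligo d(T). mRNA was quantified by SYBR green real-time PCR relative to β-actin. Primer quality was checked by dissociation curves, standard-curve slopes and no-RT reactions.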

[6] = molecular target: T1, NAD-dependent protein deacetylase sirtuin-1 (Homo sapiens); test: Induction of SIRT1-mediated NRF-1 expression in H2O2-induced HUVEC pretreated for 1 day followed by compound washout and H2O2-treatment measured after 10 days by RT-PCR analysis; format: cell-based; how it was run: as §3
HUVEC [7] = test: Effect on eNOS expression in H2O2-induced HUVEC pretreated for 1 day followed by compound washout and H2O2-treatment measured after 10 days by immunoblotting analysis; format: functional, cell-based; settings: Homo sapiens; how it was run: as §2
HUVEC [8] = test: Effect on PAI-1 expression in H2O2-induced HUVEC pretreated for 1 day followed by compound washout and H2O2-treatment measured after 10 days by immunoblotting analysis; format: functional, cell-based; settings: Homo sapiens; how it was run: as §2
HUVEC [9] = test: Induction of mitochondrial biogenesis in H2O2-induced HUVEC at 100 umol/L pretreated for 1 day followed by compound washout and H2O2-treatment measured after 10 days by MitoTracker Red staining-based assay; format: functional, cell-based; settings: Homo sapiens
How it was run: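 HUVEC were grown in chamber slides to 80% confluence and treated with compound at 100 μmol/L plus H2O2. At 10 days after H2O2, cells were stained 15 min with 100 nM MitoTracker Red CMXRos in prewarmed medium. Nuclei were counterstained with DAPI and cells imaged by fluorescence microscopy.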

HUVEC [10] = test: Effect on p53 expression in H2O2-induced HUVEC pretreated for 1 day followed by compound washout and H2O2-treatment measured after 10 days by immunoblotting analysis; format: functional, cell-based; settings: Homo sapiens; how it was run: as §2

Oc1ccc(/C=C/c2cc(O)cc(O)c2)cc1
active: Activity [1] | inhibition (HUVEC [2]) | Activity (HUVEC [3]) | inhibition (HUVEC [4]) | Activity [5] | Activity [6] | Activity (HUVEC [7]) | Activity (HUVEC [8]) | Activity (HUVEC [9]) | Activity (HUVEC [10])
